Assay results from ChEMBL document CHEMBL4011632, “Design, Synthesis, and Evaluation of Thiazolidine-2,4-dione Derivatives as a Novel Class of Glutaminase Inhibitors” (J Med Chem, 2017).
Activity calls are given as the source filed them. The calls are words filed in the database; no cut-off is given here.

What was measured:
[1] = tested on: ASPC1; experiment: Anticlonogenic activity against human Aspc-1 cells at 10 uM after 21 days by crystal violet staining based assay relative to control; assay type: functional; details: ASPC1, 504 h
Outline: (§1)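 Anchorage-dependent colony formation: AsPC-1 cells seeded at 1000 cells/well in six-well plates and treated with compound. Colony formation is expressed as percent of vehicle treatment. Mean ± SD from at least three independent experiments, each in duplicate.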

[2] = Cmax in Sprague-Dawley rat at 10 mg/kg, po by HPLC-MS analysis; assay type: ADME, organism-based; design: dose 10 mg/kg, route oral; details: in vivo
Outline: (§2)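 Male rats (330−380 g, 9−10 weeks old), jugular-vein cannulated 1 day before dosing, n = 3. Dosed iv in DMA/PEG400 (20%/80%, v/v) or po in 1% CMC/0.5% Tween-80. Blood (100 μL) drawn at 0, 2 min, 5 min (iv only), 15 and 30 min, and 1, 2, 4, 6, 8 and 24 h. Plasma measured by LC-MS/MS; parameters from noncompartmental analysis.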

[3] = Tmax in Sprague-Dawley rat at 10 mg/kg, po by HPLC-MS analysis; assay type: ADME, organism-based; details: in vivo; outline: as §2
[4] = tested on: ASPC1; experiment: Antitumor activity against human Aspc-1 cells xenografted in Balb/cAnN.Cg-Foxn1nu/CrlNarl mouse assessed as tumor growth inhibition at 25 mg/kg, ip once daily administered for 5 days followed by 2 days without dosing for 43 days relative to control; assay type: functional; details: read-out: TGI
Outline: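 Male nude mice (7−8 weeks, 18−22 g) received 4.5 × 10^6 AsPC-1 cells sc in the right flank, in HBSS mixed 1:1 with Matrigel. Mice were randomized once mean tumor reached ~100 mm3 (day 1). Dosing was ip once daily, 5 days on/2 days off, with 2% DMSO/PBS as vehicle. Tumors were measured twice weekly, V = ab²/2. %TGI = [1 − ((Tt − T0)/(Ct − C0))] × 100 from median volumes; Student's t test.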

[5] = Inhibition of recombinant human His-tagged KGA S384A mutant expressed in Escherichia coli BL21(DE3)pLysS using glutamine substrate preincubated for 10 mins followed by substrate addition measured after 60 mins
[6] = tested on: ASPC1; experiment: Growth inhibition of human Aspc-1 cells after 72 hrs by MTS assay; assay type: functional, cell-based; details: ASPC1, 72 h
Outline: (§3)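 Growth inhibition by MTS viability read-out. Cells seeded in 96-well plates at 4000/well (AsPC-1) or 8500/well (MDA-MB-231). Mean ± SD from at least three independent experiments, each in duplicate.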

[7] = Volume of distribution at steady state in Sprague-Dawley rat at 2 mg/kg, iv by HPLC-MS analysis; assay type: ADME, organism-based; details: in vivo, read-out: Vdss
Outline: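 Male rats (330−380 g, 9−10 weeks old), quarantined 1 week, jugular-vein cannula implanted 1 day before dosing; n = 3. Single iv dose in DMA/PEG400 (20%/80%, v/v). Blood (100 μL) was drawn via cannula at 0, 2, 5, 15, 30 min and 1, 2, 4, 6, 8, 24 h and kept on ice. Plasma was analysed by HPLC−MS/MS. Vss came from noncompartmental analysis.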

[8] = tested on: ASPC1; experiment: Synergistic cytotoxicity against human Aspc-1 cells assessed as reduction in cell viability at ED50 in presence of doxorubicin by MTS assay; assay type: functional
Outline: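 AsPC-1 cells treated with compound combinations and viability read by MTS. Combination index at ED50, ED75 and ED90 calculated by the Chou−Talalay method. CI = 1 additive, <1 synergism, >1 antagonism. Representative of three independent experiments.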

[9] = tested on: ASPC1; experiment: Anticlonogenic activity against human Aspc-1 cells at 2 uM after 21 days by crystal violet staining based assay relative to control; assay type: functional; details: ASPC1, 504 h; outline: as §1
[10] = Terminal half life in Sprague-Dawley rat at 10 mg/kg, po by HPLC-MS analysis; assay type: ADME, organism-based; details: in vivo, read-out: beta t1/2 (converted); outline: as §2
[11] = Inhibition of recombinant human His-tagged KGA K507A mutant expressed in Escherichia coli BL21(DE3)pLysS using glutamine substrate preincubated for 10 mins followed by substrate addition measured after 60 mins
[12] = Inhibition of recombinant human His-tagged KGA R387A mutant expressed in Escherichia coli BL21(DE3)pLysS using glutamine substrate preincubated for 10 mins followed by substrate addition measured after 60 mins
[13] = AUC (0 to infinity) in Sprague-Dawley rat at 2 mg/kg, iv by HPLC-MS analysis; assay type: ADME, organism-based; design: dose 2 mg/kg, route intravenous, time infinity; details: in vivo; outline: as §2
[14] = Terminal half life in Sprague-Dawley rat at 2 mg/kg, iv by HPLC-MS analysis; assay type: ADME, organism-based; details: in vivo, read-out: beta t1/2 (converted); outline: as §2
[15] = Inhibition of recombinant human His-tagged KGA R387L mutant expressed in Escherichia coli BL21(DE3)pLysS using glutamine substrate preincubated for 10 mins followed by substrate addition measured after 60 mins
[16] = Oral bioavailability in Sprague-Dawley rat at 10 mg/kg by HPLC-MS analysis; assay type: ADME, organism-based; details: in vivo; outline: as §2
[17] = tested on: MDA-MB-231; experiment: Growth inhibition of human MDA-MB-231 cells after 72 hrs by MTS assay; assay type: functional, cell-based; details: MDA-MB-231, 72 h; outline: as §3
[18] = target: T1, Glutaminase liver isoform, mitochondrial (Homo sapiens) (UniProt Q9UI32); experiment: Inhibition of human GLS2 in GLS1 deficient human Aspc-1 cells assessed as decrease in cellular glutamate production at 3.13 to 100 uM after 4 hrs by amplex red glutamic acid assay
T1 sequence (whole entry): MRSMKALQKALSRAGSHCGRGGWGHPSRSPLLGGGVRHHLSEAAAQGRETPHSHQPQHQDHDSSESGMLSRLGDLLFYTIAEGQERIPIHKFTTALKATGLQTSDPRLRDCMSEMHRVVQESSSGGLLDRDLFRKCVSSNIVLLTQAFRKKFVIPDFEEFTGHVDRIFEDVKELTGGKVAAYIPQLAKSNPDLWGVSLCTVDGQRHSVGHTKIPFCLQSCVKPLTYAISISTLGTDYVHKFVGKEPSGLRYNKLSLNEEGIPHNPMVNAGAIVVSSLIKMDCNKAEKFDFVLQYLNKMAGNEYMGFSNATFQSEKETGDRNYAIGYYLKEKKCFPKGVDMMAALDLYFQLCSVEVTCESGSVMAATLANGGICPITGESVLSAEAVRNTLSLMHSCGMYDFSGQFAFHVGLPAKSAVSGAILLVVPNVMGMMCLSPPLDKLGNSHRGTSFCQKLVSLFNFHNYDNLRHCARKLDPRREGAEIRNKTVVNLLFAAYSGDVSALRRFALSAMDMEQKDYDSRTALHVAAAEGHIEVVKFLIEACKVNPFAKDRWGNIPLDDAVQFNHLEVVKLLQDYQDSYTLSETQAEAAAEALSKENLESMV
Outline: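 GLS-knockout AsPC-1 cells made with GLS-KO ZFN mRNA, single-cell cloned, and grown in glutamine-free RPMI 1640 with 10% FBS. Cells seeded at 30 000/well and grown 24 h at 37 °C. Treated 4 h with 1% DMSO vehicle or 3.13−100 μM inhibitor, washed with PBS, and lysed in NP-40 buffer (4 °C, 20 min). Lysate glutamate measured by Amplex Red. Three independent experiments in duplicate.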

[19] = AUC (0 to infinity) in Sprague-Dawley rat at 10 mg/kg, po by HPLC-MS analysis; assay type: ADME, organism-based; design: dose 10 mg/kg, time infinity, route oral; details: in vivo
Outline: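 Male rats (330−380 g, 9−10 weeks old), jugular-vein cannulated 1 day before dosing, n = 3. Oral dose given in 1% CMC/0.5% Tween-80. Blood (100 μL) taken via cannula at 0, 15 and 30 min and 1, 2, 4, 6, 8 and 24 h, kept on ice. Plasma analysed by HPLC−tandem MS. Parameters from noncompartmental analysis.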

[20] = compound: Cc1cc(/C=C2\SC(=O)NC2=O)c(C)n1-c1ccc(-c2ccc(/C=C3\SC(=O)NC3=O)cc2)cc1; experiment: (§4) Mixed-type inhibition of recombinant human KGA (L123 to L669 residues) expressed in Escherichia coli BL21(DE3)pLysS assessed as Vmax for substrate at 0.4 uM using glutamine substrate preincubated for 10 mins followed by substrate addition measured after 60 mins by Linerweaver-Burk plot analysis (reference value: 26.2 +/- 0.2 nmol/min/ug)
Outline: (§5)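 Kinetic analysis on human KGA: glutamine saturation profiles recorded at 0−0.4 μM inhibitor. Km and Vmax derived at each inhibitor concentration to assign the inhibition mode.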

[21] = compound: Cc1cc(/C=C2\SC(=O)NC2=O)c(C)n1-c1ccc(-c2ccc(/C=C3\SC(=O)NC3=O)cc2)cc1; experiment: as §4, with “Km” for “Vmax”, “0.1” for “0.4”, “25.5” for “26.2”, “0.6 mM)” for “0.2 nmol/min/ug)”; outline: as §5
[22] = compound: Cc1cc(/C=C2\SC(=O)NC2=O)c(C)n1-c1ccc(-c2ccc(/C=C3\SC(=O)NC3=O)cc2)cc1; experiment: as §4, with “0.05” for “0.4”; outline: as §5
[23] = compound: Cc1cc(/C=C2\SC(=O)NC2=O)c(C)n1-c1ccc(-c2ccc(/C=C3\SC(=O)NC3=O)cc2)cc1; experiment: as §4, with “Km” for “Vmax”, “0.05” for “0.4”, “25.5” for “26.2”, “0.6 mM)” for “0.2 nmol/min/ug)”; outline: as §5
[24] = compound: Cc1cc(/C=C2\SC(=O)NC2=O)c(C)n1-c1ccc(-c2ccc(/C=C3\SC(=O)NC3=O)cc2)cc1; experiment: as §4, with “0.1” for “0.4”; outline: as §5
[25] = compound: Cc1cc(/C=C2\SC(=O)NC2=O)c(C)n1-c1ccc(-c2ccc(/C=C3\SC(=O)NC3=O)cc2)cc1; experiment: as §4, with “0.2” for “0.4”; outline: as §5

Molecule: O=C(Cc1ccccc1)Nc1nnc(CCSCCc2nnc(NC(=O)Cc3ccccc3)s2)s1
- inhibition at 10 µM [1]: 98%
- Cmax [2]: 40 ng/mL
- Tmax [3]: 0.7 h
- inhibition in vivo at 25 mg/kg [4]: 55%
- IC50 [5]: 65 nM
- IC50 [6]: 10200 nM
- Vd [7]: 8.8 L/kg
- CI [8]: 0.45 - 0.68
- inhibition at 2 µM [9]: 41%
- half-life [10]: 2 h
- IC50 [11]: 66 nM
- IC50 [12]: 63 nM
- AUC(0-inf) [13]: 636 ng·h/mL
- half-life [14]: 5.3 h
- IC50 [15]: 345 nM
- bioavailability [16]: 2%
- IC50 [17]: 6800 nM
- inhibition [18]: inactive
- AUC(0-inf) [19]: 73 ng·h/mL

B1: Glutaminase kidney isoform, mitochondrial (Homo sapiens), O94925 (protein)
chain: MMRLRGSGMLRDLLLRSPAGVSATLRRAQPLVTLCRRPRGGGRPAAGPAAAARLHPWWGGGGWPAEPLARGLSSSPSEILQELGKGSTHPQPGVSPPAAPAAPGPKDGPGETDAFGNSEGKELVASGENKIKQGLLPSLEDLLFYTIAEGQEKIPVHKFITALKSTGLRTSDPRLKECMDMLRLTLQTTSDGVMLDKDLFKKCVQSNIVLLTQAFRRKFVIPDFMSFTSHIDELYESAKKQSGGKVADYIPQLAKFSPDLWGVSVCTVDGQRHSTGDTKVPFCLQSCVKPLKYAIAVNDLGTEYVHRYVGKEPSGLRFNKLFLNEDDKPHNPMVNAGAIVVTSLIKQGVNNAEKFDYVMQFLNKMAGNEYVGFSNATFQSERESGDRNFAIGYYLKEKKCFPEGTDMVGILDFYFQLCSIEVTCESASVMAATLANGGFCPITGERVLSPEAVRNTLSLMHSCGMYDFSGQFAFHVGLPAKSGVAGGILLVVPNVMGMMCWSPPLDKMGNSVKGIHFCHDLVSLCNFHNYDNLRHFAKKLDPRREGGDQRVKSVINLLFAAYTGDVSALRRFALSAMDMEQRDYDSRTALHVAAAEGHVEVVKFLLEACKVNPFPKDRWNNTPMDEALHFGHHDVFKILQEYQVQYTPQGDSDNGKENQTVHKNLDGLL
- Vmax [20]: 15 nmol/min/µg
- Km [21]: 69.7 mM
- Vmax [22]: 26.3 nmol/min/µg
- Km [23]: 50.9 mM
- Vmax [24]: 26.2 nmol/min/µg
- Vmax [25]: 22.9 nmol/min/µg
